Experimental data as given in ChEMBL document CHEMBL1130099, “Stabilized analogs of thymopentin. 2. 1,2- and 3,4-ketomethylene pseudopeptides” (J Med Chem, 1997).

Legend:
CCRF-CEM [1] = assay: Binding efficacy expressed as counts remaining after competition was subtracted from total of Thymopentin and divided by the counts reduced by authentic Thymopentin; format: functional, Homo sapiens
Outline: (§1)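 CEM cells at 5×10^6 cells/0.1 mL binding buffer, given unlabeled peptide over 10^-6 to 10^-3 M plus radiolabeled thymopentin (548 000 cpm), 30 min at 25 °C. Diluted with ice-cold buffer, washed twice by centrifugation, bound counts by scintillation. Efficacy = (total thymopentin binding − counts after competition)/(reduction by authentic thymopentin); mean ± SEM over repeated trials.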

CCRF-CEM [2] = assay: Ability to bound CEM cell measured as competition for displacement of radiolabeled Thymopentin from the receptor; format: functional, Homo sapiens; outline: as §1
Mus musculus = species on record: Mus musculus; assay: The plasma half life of compound was determined on heparin prepared by mouse plasma; Not degraded; format: ADME
Outline: (§2)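 Half-life in heparinized mouse plasma: peptide incubated for variable times, then parent decrease and degradation products resolved and quantified by HPLC absorbance.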

[3] = The plasma half life of compound was determined on heparin prepared by human plasma; Not degraded; conditions: in vivo
[4] = The plasma half life of compound was determined on heparin prepared by human plasma.
[5] = The plasma half life of compound was determined on EDTA prepared by mouse plasma.; format: ADME
Outline: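 Peptide incubated in EDTA-treated mouse plasma for variable times. Loss of parent and appearance of degradation products quantified by HPLC with absorbance detection; half-life in min.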

[6] = The plasma half life of compound was determined on heparin prepared by mouse plasma.; format: ADME; outline: as §2

SMILES	Binding (CCRF-CEM [1]) [%]	Binding competition (CCRF-CEM [2]) [mean counts]	further results
CC(C)[C@H](CC(=O)[C@H](CC(=O)O)NC(=O)[C@@H]1CCCN1C(=O)[C@H](N)CCCN=C(N)N)C(=O)N[C@@H](Cc1ccccc1)C(=O)O	72	1686	
CCCC[C@H](CC(=O)[C@@H](N)CCCN=C(N)N)C(=O)N[C@@H](CC(=O)O)C(=O)N[C@@H](C(=O)N[C@@H](Cc1ccccc1)C(=O)O)C(C)C	71	1713	
CC(C)[C@H](CC(=O)[C@H](CC(=O)O)NC(=O)[C@H](CCCCN)N(C)C(=O)[C@@H](N)CCCN=C(N)N)C(=O)N[C@@H](Cc1ccccc1)C(=O)O	13	2820	T1/2 (Mus musculus): Not degraded; T1/2 [3]: Not degraded
CC(C)[C@H](CC(=O)[C@H](CC(=O)O)NC(=O)[C@@H]1CCCN1C(=O)[C@H](N)CCCN=C(N)N)C(=O)N[C@@H](Cc1ccccc1)C(N)=O	20	2692	
CCCC[C@H](CC(=O)[C@@H](N)CCCN=C(N)N)C(=O)N[C@@H](CC(=O)O)C(=O)N[C@H](C(=O)N[C@@H](Cc1ccccc1)C(=O)O)C(C)C (stereo in doubt; 2a-A)	44	2222	half-life [4]: 12.5 min
CCCC[C@H](CC(=O)[C@@H](N)CCCN=C(N)N)C(=O)N[C@@H](CC(=O)O)C(=O)N[C@H](C(=O)N[C@@H](Cc1ccccc1)C(=O)O)C(C)C (stereo in doubt; 2a-B)	47	2176	
CCCC[C@H](CC(=O)[C@@H](N)CCCN=C(N)N)C(=O)N[C@@H](CC(=O)O)C(=O)N[C@H](C(=O)N[C@@H](Cc1ccccc1)C(=O)O)C(C)C (stereo in doubt; 2a-C)	20	2687	
CCCC[C@H](CC(=O)[C@@H](N)CCCN=C(N)N)C(=O)N[C@@H](CC(=O)O)C(=O)N[C@H](C(=O)N[C@@H](Cc1ccccc1)C(=O)O)C(C)C (stereo in doubt; 2a-D)	39	2333	
CCCC[C@H](CC(=O)[C@@H](N)CCCN=C(N)N)C(=O)N[C@@H](CC(=O)O)C(=O)N[C@H](C(=O)N[C@@H](Cc1ccccc1)C(N)=O)C(C)C (stereo in doubt; 2b-A)		3627	
CCCC[C@H](CC(=O)[C@@H](N)CCCN=C(N)N)C(=O)N[C@@H](CC(=O)O)C(=O)N[C@H](C(=O)N[C@@H](Cc1ccccc1)C(N)=O)C(C)C (stereo in doubt; 2b-B)	0	3648	
CC(C)[C@H](CC(=O)[C@H](CC(=O)O)NC(=O)[C@H](CCCCN)NC(=O)[C@@H](N)CCCN=C(N)N)C(=O)N[C@@H](Cc1ccccc1)C(=O)O (stereo in doubt; 3a-A)	115	844	half-life [5]: 5.8 min; half-life [6]: 2.4 min; half-life [4]: 2.7 min
CC(C)[C@H](CC(=O)[C@H](CC(=O)O)NC(=O)[C@H](CCCCN)NC(=O)[C@@H](N)CCCN=C(N)N)C(=O)N[C@@H](Cc1ccccc1)C(=O)O (stereo in doubt; 3a-B)	103	1091	
CCCC[C@H](NC(=O)[C@@H](N)CCCN=C(N)N)C(=O)N[C@@H](CC(=O)O)C(=O)C[C@H](C(=O)N[C@@H](Cc1ccccc1)C(=O)O)C(C)C (stereo in doubt; 3b-A)	96	1232	
CCCC[C@H](NC(=O)[C@@H](N)CCCN=C(N)N)C(=O)N[C@@H](CC(=O)O)C(=O)C[C@H](C(=O)N[C@@H](Cc1ccccc1)C(=O)O)C(C)C (stereo in doubt; 3b-B)	85	1447	
C[C@H](CC(=O)[C@H](CC(=O)O)NC(=O)[C@H](CCCCN)NC(=O)[C@@H](N)CCCN=C(N)N)C(=O)N[C@@H](Cc1ccccc1)C(=O)O (stereo in doubt; 3e-A)	47	2172	
C[C@H](CC(=O)[C@H](CC(=O)O)NC(=O)[C@H](CCCCN)NC(=O)[C@@H](N)CCCN=C(N)N)C(=O)N[C@@H](Cc1ccccc1)C(=O)O (stereo in doubt; 3e-B)	24	2606	
